Test [1] concerns the target T1, Cholinesterase (Homo sapiens, UniProt P06276). The experiment in a line: Inhibition of human plasma BChE after 20 mins by Ellman's method. The format is cell-free. In outline: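 Human plasma BChE, Ellman method, in 0.1 M phosphate buffer pH 8.0 with 340 µM butyrylthiocholine iodide. Compounds were preincubated with enzyme for 20 min at 37 °C before substrate was added, and an enzyme-free blank corrected for nonenzymatic hydrolysis. Compounds were screened at 1 mM; those giving >30% inhibition were run at nine concentrations (10-3–10-7 M), three times in triplicate. IC50 came from probit-transformed % activity versus log concentration.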
For orientation: Ellman's reagent forms a yellow product with free thiols.

For test [2], the target named is T1, Cholinesterase. The experiment in a line: Inhibition of human plasma BChE at <10000 uM after 20 mins by Ellman's method. The format is cell-free.

Broadly, the IC50 is the midpoint of a concentration-inhibition curve. Higher therefore signals weaker potency.

The source made the active and inactive calls. The calls are words filed in the database; no cut-off is given here.

T1 sequence (P06276 whole entry): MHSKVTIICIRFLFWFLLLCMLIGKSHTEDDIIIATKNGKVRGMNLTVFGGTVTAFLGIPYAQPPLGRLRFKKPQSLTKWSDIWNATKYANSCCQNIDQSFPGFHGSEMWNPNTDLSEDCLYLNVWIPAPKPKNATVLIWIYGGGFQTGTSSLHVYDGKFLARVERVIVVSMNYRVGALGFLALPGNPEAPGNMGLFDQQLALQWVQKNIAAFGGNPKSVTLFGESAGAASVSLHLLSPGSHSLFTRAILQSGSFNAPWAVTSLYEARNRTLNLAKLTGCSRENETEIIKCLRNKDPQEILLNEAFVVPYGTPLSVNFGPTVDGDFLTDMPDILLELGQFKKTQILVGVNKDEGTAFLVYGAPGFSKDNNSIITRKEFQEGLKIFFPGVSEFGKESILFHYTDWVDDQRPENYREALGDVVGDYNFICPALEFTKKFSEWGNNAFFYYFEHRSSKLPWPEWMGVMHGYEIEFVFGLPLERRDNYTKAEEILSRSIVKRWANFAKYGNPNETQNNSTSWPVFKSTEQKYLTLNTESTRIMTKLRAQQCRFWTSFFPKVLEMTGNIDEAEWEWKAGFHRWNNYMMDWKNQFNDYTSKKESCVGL

`CN1CCC2(Cc3ccccc3)c3ccccc3N(Cc3ccccc3)C12` (configuration not stated) had an IC50 at Cholinesterase [1] of 22.1 µM.

As for `COc1ccc2c(c1)C1(Cc3ccccc3)CCN(Cc3ccccc3)C1N2Cc1ccccc1` (configuration not stated), the result on Cholinesterase [2] was inactive.

`CC(C)=CCN1c2ccccc2C2(CC=C(C)C)CCN(C)C12` (racemic) [(+/-)-DEBROMOFLUSTRAMINE B] yielded a 50% inhibitory concentration (IC50) against Cholinesterase [1] of 2.59 µM. That is a single-digit micromolar value.

Turning to `CC(C)=CCC12CCN(C)C1N(C)c1ccccc12` (configuration not stated), at Cholinesterase [2], the result was inactive.

Regarding `CN1CCC2(C)c3ccccc3N(C)C12` (configuration not stated), the result at Cholinesterase [2] was inactive.

As to `COc1ccc2c(c1)C1(Cc3ccccc3)CCN(C)C1N2Cc1ccccc1` (configuration not stated), on Cholinesterase [1], the midpoint of inhibition, the IC50, lay at 5.89 µM. In other words, the single-digit micromolar range.

Consider `CN1CCC2(Cc3ccncc3)c3ccccc3N(Cc3ccccc3)C12` (configuration not stated), for which the outcome at Cholinesterase [2] was inactive.

Consider `CC(C)CCN1c2ccccc2C2(CCC(C)C)CCN(C)C12` (configuration not stated), for which, at Cholinesterase [2], the outcome was inactive.

For `COc1ccc2c(c1)C1(CC=C(C)C)CCN(Cc3ccccc3)C1N2CC=C(C)C` (configuration not stated), the IC50 at Cholinesterase [1] is 50 µM.

Take `CC(C)=CCN1c2ccccc2C2(CC=C(C)C)CCN(Cc3ccccc3)C12` (configuration not stated): the result at Cholinesterase [2] was inactive.

In turn, `CC(C)=CCN1CCC2(CC=C(C)C)c3ccccc3N(CC=C(C)C)C12` (configuration not stated) yielded a half-inhibitory concentration (IC50) on Cholinesterase [1] of 1.72 µM. This lies in the single-digit micromolar range.

As for `CCN1c2ccccc2C2(CC)CCN(C)C12` (configuration not stated), the outcome on Cholinesterase [2] was inactive.

As to `CC(C)=CCN1c2ccccc2[C@]2(CC=C(C)C)CCN(C)[C@H]12` [(-)-DEBROMOFLUSTRAMINE B], at Cholinesterase [2], the outcome was inactive. At Cholinesterase [1], this molecule yielded an IC50 of 1.37 µM.

On to `CN1CCC2(Cc3ccncc3)c3ccccc3N(Cc3ccncc3)C12` (configuration not stated), for which, at Cholinesterase [2], the outcome was inactive.

In the case of `COc1ccc2c(c1)C1(CC=C(C)C)CCN(Cc3ccccc3)C1N2Cc1ccccc1` (configuration not stated), the result at Cholinesterase [2] was inactive.

Take `CCCN1c2ccccc2C2(CCC)CCN(C)C12` (configuration not stated): the result on Cholinesterase [2] was inactive.

Consider `CC(C)=CCC12CCN(C)C1N(Cc1ccccc1)c1ccccc12` (configuration not stated), for which the IC50 on Cholinesterase [1] turned out to be 10 µM.

`COc1ccc2c(c1)C1(CC=C(C)C)CCN(C)C1N2Cc1ccccc1` (configuration not stated) registered a concentration for half-maximal inhibition (IC50) against Cholinesterase [1] of 7.54 µM.

`COc1ccc2c(c1)C1(CC=C(C)C)CCN(C)C1N2CC=C(C)C` (configuration not stated) registered an IC50 against Cholinesterase [1] of 4.59 µM.

As for `CC(C)=CCN1c2ccccc2[C@@]2(CC=C(C)C)CCN(C)[C@@H]12` [(+)-DEBROMOFLUSTRAMINE B], at Cholinesterase [1], the IC50 turned out to be 10300 µM. Compared with the last molecule, the IC50 is about 2200-fold higher.

Molecule `CC(C)=CCN1c2ccccc2C2(CC=C(C)C)CCNC12` (configuration not stated) [DEMETHYLDEBROMOFLUSTRAMINE B] displayed an IC50 against Cholinesterase [1] of 0.26 µM. This IC50 lies about 40000-fold lower than the previous one.

Values taken from ChEMBL document CHEMBL1157353, “Synthesis and biological evaluation of (-)- and (+)-debromoflustramine B and its analogues as selective butyrylcholinesterase inhibitors” (J Med Chem, 2008).
